Like-named read-outs stand apart in the source and are kept apart here.
How the values were obtained:
[1] = Safety assay on normal cells, MTT assay; assay type: cell-based; conditions: human, WI-38 cells (normal lung fibroblast cell line)
Summary of the method: (§1)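 MTT viability assay, run on normal WI-38 and WISH cells in parallel with MDA-MB-231 and MCF-7 breast cancer lines to judge selectivity. A series of test compounds and a reference drug were tested.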

[2] = Safety assay on normal cells, MTT assay; assay type: cell-based; conditions: human, WISH cells (normal amnion cell line)
Summary of the method: as §1

MCF-7 = conditions: read-out: IC50 against MCF-7; cited from earlier work
HCT-116 = conditions: cited from earlier work
MDA-MB-231 cells [3] = assay type: cell-based, human; conditions: cancer cells over normal cells
MCF-7 cells = assay type: cell-based, human; conditions: cancer cells over normal cells
VEGFR-2 = VEGFR-2 (Homo sapiens, UniProt P35968); assay: biochemical
Sequence of VEGFR-2 (P35968 20-1356): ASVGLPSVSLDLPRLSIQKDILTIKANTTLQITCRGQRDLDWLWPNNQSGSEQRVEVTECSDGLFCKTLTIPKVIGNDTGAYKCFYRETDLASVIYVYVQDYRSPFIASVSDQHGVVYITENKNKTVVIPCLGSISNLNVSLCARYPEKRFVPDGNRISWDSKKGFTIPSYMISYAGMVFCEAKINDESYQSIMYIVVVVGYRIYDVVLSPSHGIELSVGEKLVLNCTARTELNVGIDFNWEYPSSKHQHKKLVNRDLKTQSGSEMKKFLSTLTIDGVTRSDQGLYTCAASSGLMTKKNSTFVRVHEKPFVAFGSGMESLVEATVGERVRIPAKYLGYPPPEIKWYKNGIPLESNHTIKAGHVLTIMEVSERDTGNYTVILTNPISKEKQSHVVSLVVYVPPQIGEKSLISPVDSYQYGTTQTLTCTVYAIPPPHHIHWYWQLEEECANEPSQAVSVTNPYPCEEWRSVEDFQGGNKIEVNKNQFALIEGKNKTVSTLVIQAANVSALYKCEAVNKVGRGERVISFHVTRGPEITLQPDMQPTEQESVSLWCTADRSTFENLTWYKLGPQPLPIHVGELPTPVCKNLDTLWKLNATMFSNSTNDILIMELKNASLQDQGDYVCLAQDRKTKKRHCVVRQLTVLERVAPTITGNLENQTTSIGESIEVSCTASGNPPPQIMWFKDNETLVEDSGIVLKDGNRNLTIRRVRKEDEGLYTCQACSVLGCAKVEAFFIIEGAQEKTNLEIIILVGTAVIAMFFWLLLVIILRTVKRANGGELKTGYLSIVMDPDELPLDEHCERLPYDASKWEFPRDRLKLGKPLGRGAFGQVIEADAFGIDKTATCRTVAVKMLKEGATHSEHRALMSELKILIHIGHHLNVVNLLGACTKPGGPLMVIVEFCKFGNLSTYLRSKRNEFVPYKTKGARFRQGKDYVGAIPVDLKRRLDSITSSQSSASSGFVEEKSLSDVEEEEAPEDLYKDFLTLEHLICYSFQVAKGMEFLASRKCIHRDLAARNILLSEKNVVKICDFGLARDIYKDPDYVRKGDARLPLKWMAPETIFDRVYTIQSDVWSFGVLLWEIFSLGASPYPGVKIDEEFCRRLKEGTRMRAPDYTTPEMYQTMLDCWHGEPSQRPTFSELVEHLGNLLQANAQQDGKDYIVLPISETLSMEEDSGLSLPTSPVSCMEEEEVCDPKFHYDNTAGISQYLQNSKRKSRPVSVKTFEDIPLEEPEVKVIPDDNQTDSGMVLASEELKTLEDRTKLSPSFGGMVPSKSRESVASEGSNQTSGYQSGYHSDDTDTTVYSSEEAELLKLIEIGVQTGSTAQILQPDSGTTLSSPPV

MDA-MB-231 cells [4] = assay: Cell cycle analysis, flow cytometry; assay type: cell-based, human; conditions: MDA-MB-231, 4.64 µM 7a, 48 h
MDA-MB-231 cells [5] = assay: Apoptosis analysis, Annexin V-FITC/PI flow cytometry; assay type: cell-based, human
Summary of the method: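 Annexin V-FITC/PI flow cytometry on MDA-MB-231 cells exposed to test compound. Percentages of viable, early apoptotic, late apoptotic and necrotic cells are compared against an untreated control group of the same cells.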

caspase-3 = assay: ELISA for caspase-3 in MDA-MB-231 cells; assay type: cell-based, human
Bcl-2 = assay: ELISA for Bcl-2 in MDA-MB-231 cells; assay type: cell-based, human
Bax = assay: ELISA for Bax in MDA-MB-231 cells; assay type: cell-based, human; conditions: MDA-MB-231, 4.64 µM 7a, 72 h
[6] = MDA-MB-231, 4.64 µM 7a, 72 h, ELISA

| SMILES | IC50 at 24 h [1] [µM] | IC50 at 24 h [2] [µM] | IC50 (MCF-7) [µM] | IC50 (HCT-116; read-out: IC50 against HCT-116) [µM] | IC50 (HCT-116; read-out: IC50 against HCT-116 cells) [µM] | Selectivity index (SI) for MDA-MB-231 (MDA-MB-231 cells [3]) | Selectivity index (SI) for MCF-7 (MCF-7 cells) | IC50 (VEGFR-2) [µM] | Cell cycle distribution, G0/G1 (MDA-MB-231 cells [4]) [%] | Cell cycle distribution, G2/M (MDA-MB-231 cells [4]) [%] | Cell cycle distribution, S (MDA-MB-231 cells [4]) [%] | viability at 4.64 µM (MDA-MB-231 cells [5]; Homo sapiens, MDA-MB-231, 48 h, read-out: Viable cells) [%] | Early apoptosis (MDA-MB-231 cells [5]; MDA-MB-231, 4.64 µM 7a, 48 h) [%] | Late apoptosis (MDA-MB-231 cells [5]; MDA-MB-231, 4.64 µM 7a, 48 h) [%] | Necrosis (MDA-MB-231 cells [5]; MDA-MB-231, 4.64 µM 7a, 48 h) [%] | Caspase-3 conc. (caspase-3; [6]) | Caspase-3 FLD (caspase-3; fold vs control MDA-MB-231 (FLD = 1), upregulated) [fold] | Bcl-2 conc. (Bcl-2; [6]) | Bcl-2 FLD (Bcl-2; fold vs control MDA-MB-231 (FLD = 1), downregulated) [fold] | Bax conc. (Bax) |
| --- | --- | --- | --- | --- | --- | --- | --- | --- | --- | --- | --- | --- | --- | --- | --- | --- | --- | --- | --- | --- |
| CNC(=O)c1cc(Oc2ccc(NC(=O)Nc3ccc(Cl)c(C(F)(F)F)c3)cc2)ccn1 [Sorafenib] | 10.6 ± 0.8 | 13.4 ± 1.1 | 6.72 | 9.3 | 7.28 |  |  |  |  |  |  |  |  |  |  |  |  |  |  |  |
| CC(=O)c1nn(-c2ccccc2Cl)/c(=N/N=C(\C)c2ccc(NC(=O)c3cccnc3)cc2)s1 [Compound 7a, N-(4-((E)-1-(((Z)-5-Acetyl-3-(2-chlorophenyl)-1,3,4-thiadiazol-2(3H)-ylidene)hydrazono)ethyl)phenyl)nicotinamide] | 73.6 ± 3.8 | 57.7 ± 3.3 |  |  |  | 15.86 | 8.14 | 0.095 ± 0.05 | 33 | 8 | 59 | 50 | 1.06 | 44.01 | 4.94 | 441.93 | 8.2 | 1.53 | 3.68 | 394.72 |

— PMC12056735 (RSC Advances, 2025)
